Experiments:
[1] = tested on: spermine synthase (Bos taurus); assay: Compound was tested for its effect on Bovine brain spermine synthase at 0.4 mM
Mus musculus [2] = organism: Mus musculus; assay: Effect of the addition of stimulated putrescine on the intracellular concentration in concanavalin A stimulated lymphocytes in the absence of compound at 48 hours
Mus musculus [3] = organism: Mus musculus; assay: Effect of the addition of stimulated spermidine on the intracellular concentration in concanavalin A stimulated lymphocytes in the presence of compound (0.5 mM) and putrescine (50 uM) at 48 hours
Mus musculus [4] = organism: Mus musculus; assay: Effect of the addition of stimulated spermidine on the intracellular concentration in concanavalin A stimulated lymphocytes in the absence of compound at 48 hours
Mus musculus [5] = organism: Mus musculus; assay: Effect of the addition of stimulated spermine on the intracellular concentration in concanavalin A stimulated lymphocytes in the absence of compound at 48 hours
Mus musculus [6] = organism: Mus musculus; assay: Effect on putrescine polyamine accumulation in concanavalin A stimulated lymphocytes at 0.02 mM
[7] = molecular target: T1, Spermidine synthase (Rattus norvegicus) (UniProt Q99MI5); assay: Substrate activity for the Bovine brain spermidine synthase product formation; conditions: Bos taurus; target entry is the homologue from another species
T1 sequence (whole entry): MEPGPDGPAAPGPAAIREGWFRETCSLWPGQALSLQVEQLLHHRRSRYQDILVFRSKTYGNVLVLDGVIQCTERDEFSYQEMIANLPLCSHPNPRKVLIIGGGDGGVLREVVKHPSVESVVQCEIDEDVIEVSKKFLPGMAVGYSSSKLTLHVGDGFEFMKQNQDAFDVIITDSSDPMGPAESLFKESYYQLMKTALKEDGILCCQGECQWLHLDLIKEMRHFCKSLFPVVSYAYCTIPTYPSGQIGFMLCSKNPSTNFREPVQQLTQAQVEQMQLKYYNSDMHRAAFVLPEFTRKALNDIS

Mus musculus [8] = organism: Mus musculus; assay: Effect of the addition of stimulated spermidine on the intracellular concentration in concanavalin A stimulated lymphocytes in the presence of compound (0.5 mM) and spermidine (50 uM) at 48 hours
Mus musculus [9] = organism: Mus musculus; assay: Effect of the addition of stimulated spermidine on the intracellular concentration in concanavalin A stimulated lymphocytes in the presence of compound (0.5 mM) and spermine (50 uM) at 48 hours
Mus musculus [10] = organism: Mus musculus; assay: Effect on putrescine polyamine accumulation in concanavalin A stimulated lymphocytes at 0.05 mM
Mus musculus [11] = organism: Mus musculus; assay: Effect on putrescine polyamine accumulation in concanavalin A stimulated lymphocytes at 0.50 mM
Mus musculus [12] = organism: Mus musculus; assay: Effect of the addition of stimulated spermidine on the intracellular concentration in concanavalin A stimulated lymphocytes in the presence of spermidine (50 uM) at 48 hours
Mus musculus [13] = organism: Mus musculus; assay: Effect on putrescine polyamine accumulation in concanavalin A stimulated lymphocytes at 0.35 mM
[14] = molecular target: T1, Spermidine synthase (Rattus norvegicus); assay: Compound was tested for its effect on rat prostatic spermidine synthase at 0.1 mM
Summary of the method: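 Rat prostate spermidine synthase preparation with 20 μM 14C-S-methyladenosylhomocysteamine and 1 mM putrescine, inhibitor at 0.1 mM. Incubation at 37 °C for 15 min; radiolabelled spermidine formed was measured.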

Mus musculus [15] = organism: Mus musculus; assay: Effect on spermidine polyamine accumulation in concanavalin A stimulated lymphocytes at 0.10 mM
[16] = tested on: spermine synthase (Bos taurus); assay: Compound was tested for its effect on Bovine brain spermine synthase at 0.01 mM
[17] = tested on: Spermine synthase (Rattus norvegicus); assay: Substrate activity for Prostatic spermine synthase product formation in rat
Mus musculus [18] = organism: Mus musculus; assay: Effect on spermidine polyamine accumulation in concanavalin A stimulated lymphocytes at 0.05 mM
Mus musculus [19] = organism: Mus musculus; assay: Effect of the addition of stimulated spermine (50 uM) on the intracellular concentration in concanavalin A stimulated lymphocytes in the absence of compound at 48 hours
Mus musculus [20] = organism: Mus musculus; assay: Effect on putrescine polyamine accumulation in concanavalin A stimulated lymphocytes at 0.20 mM
Mus musculus [21] = organism: Mus musculus; assay: Effect on putrescine polyamine accumulation in concanavalin A stimulated lymphocytes at 0.10 mM
[22] = tested on: spermine synthase (Bos taurus); assay: Compound was tested for its effect on Bovine brain spermine synthase at 0.1 mM
Mus musculus [23] = organism: Mus musculus; assay: Effect of the addition of stimulated spermidine on the intracellular concentration in concanavalin A stimulated lymphocytes in the presence of compound (0.5 mM) at 48 hours
[24] = tested on: spermine synthase (Rattus norvegicus); assay: Compound was tested for its effect on rat prostatic spermine synthase at 0.1 mM
Mus musculus [25] = organism: Mus musculus; assay: Effect of the addition of stimulated spermidine on the intracellular concentration in concanavalin A stimulated lymphocytes in the presence of compound (0.5 mM) at 24 hours
[26] = molecular target: T1, Spermidine synthase (Rattus norvegicus); assay: Substrate activity for Prostatic spermidine synthase product formation in rat
Summary of the method: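 Substrate test: 0.13 mM S-methyladenosylhomocysteamine or analogue with 0.6 mM [14C]putrescine (spermidine synthase) or [14C]spermidine (spermine synthase). Enzyme was 1.57 mg rat ventral prostate soluble supernatant protein or 0.09 mg enzyme purified 30-fold from bovine brain soluble fraction. Incubated 20 min at 37 °C, stopped with perchloric acid, and labelled polyamines measured by paper electrophoresis.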

Mus musculus [27] = organism: Mus musculus; assay: Effect of the addition of stimulated spermine on the intracellular concentration in concanavalin A stimulated lymphocytes in the absence of compound at 24 hours
Mus musculus [28] = organism: Mus musculus; assay: Effect on spermidine polyamine accumulation in concanavalin A stimulated lymphocytes at 0.02 mM
[29] = tested on: spermine synthase (Bos taurus); assay: Compound was tested for its effect on Bovine brain spermine synthase at 1.0 mM
Mus musculus [30] = organism: Mus musculus; assay: Effect of the addition of stimulated spermidine on the intracellular concentration in concanavalin A stimulated lymphocytes in the presence of spermine (50 uM) at 48 hours

Activity [1]: 58% | Activity [7]: 25 pmol/min | Activity [14]: 76% | Activity [16]: 102% | Activity [17]: 0% | Activity [22]: 88% | Activity [24]: 66% | Activity [26]: 56 pmol/min | Activity [29]: 23%
SMILES: CC(N)CC[S+](C)C[C@H]1O[C@@H](n2cnc3c(N)ncnc32)[C@H](O)[C@@H]1O.[I-] (stereo not given in full)
Polyamine (Mus musculus [2]): 13.3 pmol/g | Polyamine (Mus musculus [3]): 21.7 pmol/g | Polyamine (Mus musculus [4]): 90.5 pmol/g | Polyamine (Mus musculus [5]): 59.8 pmol/g | Level (Mus musculus [6]): 17.8 pmol/g DNA | Polyamine (Mus musculus [8]): 26.2 pmol/g | Polyamine (Mus musculus [9]): 20 pM/g | Level (Mus musculus [10]): 11 pmol/g DNA | Level (Mus musculus [11]): 3.5 pmol/g DNA | Polyamine (Mus musculus [12]): 157 pmol/g | Level (Mus musculus [13]): 4.2 pmol/g DNA | Level (Mus musculus [15]): 38.7 pmol/g DNA | Level (Mus musculus [18]): 39.8 pmol/g DNA | Polyamine (Mus musculus [19]): 98.2 pM/g | Level (Mus musculus [20]): 6.8 pmol/g DNA | Level (Mus musculus [21]): 8.9 pmol/g DNA | Polyamine (Mus musculus [23]): 19.3 pmol/g | Polyamine (Mus musculus [25]): 17.5 pmol/g | Polyamine (Mus musculus [27]): 38.6 pmol/g | Level (Mus musculus [28]): 67.3 pmol/g DNA | Polyamine (Mus musculus [30]): 38.2 pmol/g

From ChEMBL document CHEMBL1121830, “Inhibitors of polyamine biosynthesis. 9. Effects of S-adenosyl-L-methionine analogues on mammalian aminopropyltransferases in vitro and polyamine biosynthesis in transformed lymphocytes” (1981)
